Reference: ChEMBL document CHEMBL2384974, “Discovery and synthesis of novel 4-aminopyrrolopyrimidine Tie-2 kinase inhibitors for the treatment of solid tumors” (Bioorg Med Chem Lett, 2013)
In brackets after ≈: the same amount, converted by molar mass. Values belong to the compound of their own block, whether it stands above or below them. Activity calls are given as the source filed them. No cut-off for these calls is given here.

What was measured:
[1] = molecular target: Epidermal growth factor receptor (Homo sapiens, UniProt P04626+P00533+Q15303+P21860); experiment: Inhibition of human EGFR extracellular domain/TIE2 intracellular domain transfected in mouse NIH/3T3 cells assessed as phosphotyrosine level preincubated for 60 mins followed by EGF stimulation by DELFIA assay; type: cell-based; conditions: nih3t3
Procedure, shortened: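 NIH/3T3 fibroblasts stably transfected with a chimera of human EGFR extracellular domain and human Tie-2 intracellular domain. Cells were exposed to compound for 60 min, stimulated with EGF, then fixed. Phosphotyrosine was read with an Eu-labeled antibody by DELFIA. In washout runs, medium was replaced with fresh medium and cells were stimulated at set times.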

Angiopoietin-1 receptor [2] = molecular target: T1, Angiopoietin-1 receptor (Homo sapiens, UniProt Q02763); experiment: Inhibition of GST-fused TIE2 (unknown origin) using poly[Glu:Tyr] as substrate assessed as phosphotyrosine level by ELISA
Procedure, shortened: (§1)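 ELISA on poly-Glu-Tyr-coated plates using a GST-Tie-2 kinase fusion protein and 100 µM ATP. Phosphorylated product was detected with HRP-conjugated anti-phosphotyrosine monoclonal antibody (PY20). For reversibility, enzyme was preincubated with compound for 15 min before ATP was added. Kinetics were run with titrated ATP.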

[3] = Metabolic stability in rat liver microsomes assessed as hepatic extraction ratio; type: ADME, Microsome; conditions: read-out: ERH
[4] = Efflux ratio of permeability across basolateral to apical side over apical to basolateral side in human Caco2 cells expressing p-gp; type: ADME, cell-based; conditions: Caco-2
Rattus norvegicus = experiment: Metabolic stability in Sprague-Dawley rat assessed as hepatic extraction at 4.2 mg/kg, po; type: ADME, organism-based; parameters: dose 4.2 mg/kg, route oral; conditions: in vivo
Procedure, shortened: (§2)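 Ultrafasted Sprague–Dawley rats given 4.2 mg/kg as an oral suspension. Cmax, Tmax, hepatic extraction (Eh) and oral bioavailability were derived from systemic plasma levels.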

Mus musculus [5] = experiment: Toxicity in mouse xenografted with rat C6 cells lacking human TIE2 assessed as body weight loss at 10 to 33 mg/kg, po after 10 days; type: organism-based; parameters: dose 10-33 mg/kg, route oral; conditions: in vivo, 240 h
C6 [6] = experiment: Antitumor activity against rat C6 cells lacking human TIE2 xenografted in mouse assessed as tumor growth inhibition at 33 mg/kg, po bid after 10 days; type: functional, organism-based; parameters: dose 33 mg/kg
Procedure, shortened: (§3)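 Oral dosing once or twice daily at 10 or 33 mg/kg for 10 days in the C6 rat glioblastoma xenograft model. The C6 line was uninfected parental cells without human Tie-2. Read-out was percent tumor growth inhibition.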

C6 [7] = experiment: Antitumor activity against rat C6 cells lacking human TIE2 xenografted in mouse assessed as tumor growth inhibition at 10 mg/kg, po bid after 10 days relative to control; type: functional; conditions: C6, 240 h, read-out: TGI; procedure, shortened: as §3
C6 [8] = experiment: Antitumor activity against rat C6 cells lacking human TIE2 xenografted in mouse assessed as tumor growth inhibition at 33 mg/kg, po qd after 10 days relative to control; type: functional; conditions: C6, 240 h, read-out: TGI; procedure, shortened: as §3
[9] = Oral bioavailability in Sprague-Dawley rat at 4.2 mg/kg; type: ADME, organism-based; conditions: in vivo; procedure, shortened: as §2
C6 [10] = experiment: Antitumor activity against rat C6 cells lacking human TIE2 xenografted in mouse assessed as tumor growth inhibition at 10 mg/kg, po qd after 10 days relative to control; type: functional; conditions: C6, 240 h, read-out: TGI; procedure, shortened: as §3
[11] = Tmax in Sprague-Dawley rat at 4.2 mg/kg, po; type: ADME, organism-based; parameters: dose 4.2 mg/kg, route oral; conditions: in vivo; procedure, shortened: as §2
[12] = Cmax in Sprague-Dawley rat at 4.2 mg/kg, po; type: ADME, organism-based; parameters: dose 4.2 mg/kg, route oral; conditions: in vivo; procedure, shortened: as §2
[13] = Volume of distribution at steady state in Sprague-Dawley rat at 0.164 mg/kg, iv; type: ADME, organism-based; parameters: dose 0.164 mg/kg, route intravenous; conditions: in vivo, read-out: Vdss
Procedure, shortened: (§4)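 Male Sprague–Dawley rats, fed, given a single 0.164 mg/kg IV dose. Clearance, steady-state volume of distribution and half-life were derived from plasma levels.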

[14] = Half life in Sprague-Dawley rat at 0.164 mg/kg, iv; type: ADME, organism-based; parameters: dose 0.164 mg/kg, route intravenous; conditions: in vivo; procedure, shortened: as §4
[15] = Clearance in Sprague-Dawley rat at 0.164 mg/kg, iv; type: ADME, organism-based; parameters: dose 0.164 mg/kg, route intravenous; conditions: in vivo; procedure, shortened: as §4
Mus musculus [16] = experiment: Inhibition of human TIE2 phosphorylation expressed in rat C6 cells xenografted in po dosed mouse; type: functional, organism-based
Procedure, shortened: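 Ex vivo assay in C6 rat glioblastoma clones overexpressing human Tie-2 from a retroviral construct, after a single oral dose. Frozen tumors were homogenized in lysis buffer and lysates captured on antibody-coated plates, with HRP-labeled antibody detection. Plasma and tumor drug levels were measured by LC–MS.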

[17] = Metabolic stability in human liver microsomes assessed as hepatic extraction ratio; type: ADME, Microsome; conditions: read-out: ERH
[18] = Inhibition of cytochrome P450 (unknown origin); type: ADME, Homo sapiens
[19] = molecular target: Voltage-gated inwardly rectifying potassium channel KCNH2 (Homo sapiens, UniProt Q12809); experiment: Inhibition of human ERG
Homo sapiens = species: Homo sapiens; experiment: Inhibition of IKr (unknown origin)
[20] = Mutagenic activity in micronucleus (unknown origin); type: ADME
[21] = molecular target: Fibroblast growth factor receptor (Homo sapiens, UniProt P22607+P11362+P22455+P21802); experiment: Inhibition of FGFR (unknown origin); type: protein assay
Salmonella typhimurium = experiment: Mutagenic activity in Salmonella typhimurium by Ames assay; type: toxicity, organism-based; conditions: salmonella enterica subsp. enterica serovar typhimurium
[22] = molecular target: Epidermal growth factor receptor (Homo sapiens, UniProt P00533); experiment: Inhibition of EGFR (unknown origin)
[23] = Solubility of the compound; type: physicochemical
[24] = molecular target: Vascular endothelial growth factor receptor 2 (Homo sapiens, UniProt P35968); experiment: Inhibition of KDR (unknown origin)
[25] = molecular target: Platelet-derived growth factor receptor beta (Homo sapiens, UniProt P09619); experiment: Inhibition of PDGFR (unknown origin)
[26] = Permeability across basolateral to apical side in human Caco2 cells expressing p-gp; type: ADME, cell-based; conditions: Caco-2, read-out: permeability
[27] = Permeability across apical to basolateral side in human Caco2 cells expressing p-gp; type: ADME, cell-based; conditions: Caco-2, read-out: permeability
[28] = molecular target: Proto-oncogene tyrosine-protein kinase Src (Homo sapiens, UniProt P12931); experiment: Inhibition of SRC (unknown origin)
[29] = molecular target: Tyrosine-protein kinase Lck (Homo sapiens, UniProt P06239); experiment: Inhibition of LCK (unknown origin)
Angiopoietin-1 receptor [30] = molecular target: T1, Angiopoietin-1 receptor; experiment: Inhibition of TIE2 (unknown origin); procedure, shortened: as §1

T1 sequence (Q02763 whole entry, the tested form may be a part): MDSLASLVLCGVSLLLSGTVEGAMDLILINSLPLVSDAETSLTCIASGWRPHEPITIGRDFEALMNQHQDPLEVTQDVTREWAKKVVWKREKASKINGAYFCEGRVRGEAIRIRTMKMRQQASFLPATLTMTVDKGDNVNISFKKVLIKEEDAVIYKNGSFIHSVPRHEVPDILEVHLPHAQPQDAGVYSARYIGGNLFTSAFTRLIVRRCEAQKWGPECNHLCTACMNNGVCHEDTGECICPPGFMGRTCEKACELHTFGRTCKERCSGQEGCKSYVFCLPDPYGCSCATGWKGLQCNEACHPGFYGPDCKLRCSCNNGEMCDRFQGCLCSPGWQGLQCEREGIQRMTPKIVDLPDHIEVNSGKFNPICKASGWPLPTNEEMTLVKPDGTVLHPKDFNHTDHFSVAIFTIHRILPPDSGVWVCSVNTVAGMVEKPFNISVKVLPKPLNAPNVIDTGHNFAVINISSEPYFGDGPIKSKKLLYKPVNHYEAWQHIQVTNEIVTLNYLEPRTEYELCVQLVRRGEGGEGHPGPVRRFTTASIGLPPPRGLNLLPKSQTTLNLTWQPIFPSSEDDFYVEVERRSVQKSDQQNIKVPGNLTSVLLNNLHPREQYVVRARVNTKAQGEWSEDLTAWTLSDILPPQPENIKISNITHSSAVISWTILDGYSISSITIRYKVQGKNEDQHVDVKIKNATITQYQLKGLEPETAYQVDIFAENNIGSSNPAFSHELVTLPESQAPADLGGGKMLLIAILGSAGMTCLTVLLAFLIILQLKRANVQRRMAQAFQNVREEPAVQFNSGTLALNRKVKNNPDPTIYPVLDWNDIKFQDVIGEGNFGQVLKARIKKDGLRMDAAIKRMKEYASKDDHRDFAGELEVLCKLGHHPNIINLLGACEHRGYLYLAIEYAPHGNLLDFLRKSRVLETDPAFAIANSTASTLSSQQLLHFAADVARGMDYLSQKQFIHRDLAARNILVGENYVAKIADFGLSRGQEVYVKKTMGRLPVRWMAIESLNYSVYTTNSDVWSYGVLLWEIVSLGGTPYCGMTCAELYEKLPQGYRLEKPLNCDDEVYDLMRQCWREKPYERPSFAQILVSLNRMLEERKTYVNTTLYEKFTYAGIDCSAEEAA
Chain of Vascular endothelial growth factor receptor 2 (P35968 whole entry): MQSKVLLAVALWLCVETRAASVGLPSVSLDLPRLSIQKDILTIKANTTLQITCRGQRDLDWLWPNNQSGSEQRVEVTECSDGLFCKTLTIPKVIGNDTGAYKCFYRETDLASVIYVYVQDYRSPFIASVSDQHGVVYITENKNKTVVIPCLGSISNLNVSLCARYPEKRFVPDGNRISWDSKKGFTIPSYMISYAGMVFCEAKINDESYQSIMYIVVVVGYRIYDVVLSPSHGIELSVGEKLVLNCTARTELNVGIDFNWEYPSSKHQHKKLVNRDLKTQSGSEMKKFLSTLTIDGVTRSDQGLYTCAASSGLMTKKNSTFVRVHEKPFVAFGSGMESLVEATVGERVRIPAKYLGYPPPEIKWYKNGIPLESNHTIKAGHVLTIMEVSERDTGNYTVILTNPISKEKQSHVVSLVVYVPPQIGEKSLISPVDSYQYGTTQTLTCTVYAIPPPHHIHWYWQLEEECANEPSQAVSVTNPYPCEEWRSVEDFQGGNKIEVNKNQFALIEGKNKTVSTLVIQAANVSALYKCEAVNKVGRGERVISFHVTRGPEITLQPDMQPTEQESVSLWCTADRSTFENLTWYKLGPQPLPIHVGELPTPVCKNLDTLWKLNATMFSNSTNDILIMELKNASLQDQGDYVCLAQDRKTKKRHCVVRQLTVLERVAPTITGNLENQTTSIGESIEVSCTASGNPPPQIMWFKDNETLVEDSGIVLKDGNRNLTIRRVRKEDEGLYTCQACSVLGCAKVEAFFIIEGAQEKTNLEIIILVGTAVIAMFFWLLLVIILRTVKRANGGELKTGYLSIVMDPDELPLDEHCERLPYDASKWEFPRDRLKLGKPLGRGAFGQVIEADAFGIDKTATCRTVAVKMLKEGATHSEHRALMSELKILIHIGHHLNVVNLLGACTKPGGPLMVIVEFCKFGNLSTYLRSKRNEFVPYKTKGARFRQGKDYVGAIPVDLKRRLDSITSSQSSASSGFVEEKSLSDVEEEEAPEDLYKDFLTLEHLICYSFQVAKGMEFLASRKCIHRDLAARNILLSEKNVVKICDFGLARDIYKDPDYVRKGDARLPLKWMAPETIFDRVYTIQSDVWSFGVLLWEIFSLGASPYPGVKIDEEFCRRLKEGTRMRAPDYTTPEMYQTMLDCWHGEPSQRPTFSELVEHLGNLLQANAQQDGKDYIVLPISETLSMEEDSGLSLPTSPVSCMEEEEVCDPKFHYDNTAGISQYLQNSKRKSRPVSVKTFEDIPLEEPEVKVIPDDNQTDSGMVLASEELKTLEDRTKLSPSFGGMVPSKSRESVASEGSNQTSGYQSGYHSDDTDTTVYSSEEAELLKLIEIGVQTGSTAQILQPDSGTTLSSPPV
Chain of Platelet-derived growth factor receptor beta (P09619 whole entry): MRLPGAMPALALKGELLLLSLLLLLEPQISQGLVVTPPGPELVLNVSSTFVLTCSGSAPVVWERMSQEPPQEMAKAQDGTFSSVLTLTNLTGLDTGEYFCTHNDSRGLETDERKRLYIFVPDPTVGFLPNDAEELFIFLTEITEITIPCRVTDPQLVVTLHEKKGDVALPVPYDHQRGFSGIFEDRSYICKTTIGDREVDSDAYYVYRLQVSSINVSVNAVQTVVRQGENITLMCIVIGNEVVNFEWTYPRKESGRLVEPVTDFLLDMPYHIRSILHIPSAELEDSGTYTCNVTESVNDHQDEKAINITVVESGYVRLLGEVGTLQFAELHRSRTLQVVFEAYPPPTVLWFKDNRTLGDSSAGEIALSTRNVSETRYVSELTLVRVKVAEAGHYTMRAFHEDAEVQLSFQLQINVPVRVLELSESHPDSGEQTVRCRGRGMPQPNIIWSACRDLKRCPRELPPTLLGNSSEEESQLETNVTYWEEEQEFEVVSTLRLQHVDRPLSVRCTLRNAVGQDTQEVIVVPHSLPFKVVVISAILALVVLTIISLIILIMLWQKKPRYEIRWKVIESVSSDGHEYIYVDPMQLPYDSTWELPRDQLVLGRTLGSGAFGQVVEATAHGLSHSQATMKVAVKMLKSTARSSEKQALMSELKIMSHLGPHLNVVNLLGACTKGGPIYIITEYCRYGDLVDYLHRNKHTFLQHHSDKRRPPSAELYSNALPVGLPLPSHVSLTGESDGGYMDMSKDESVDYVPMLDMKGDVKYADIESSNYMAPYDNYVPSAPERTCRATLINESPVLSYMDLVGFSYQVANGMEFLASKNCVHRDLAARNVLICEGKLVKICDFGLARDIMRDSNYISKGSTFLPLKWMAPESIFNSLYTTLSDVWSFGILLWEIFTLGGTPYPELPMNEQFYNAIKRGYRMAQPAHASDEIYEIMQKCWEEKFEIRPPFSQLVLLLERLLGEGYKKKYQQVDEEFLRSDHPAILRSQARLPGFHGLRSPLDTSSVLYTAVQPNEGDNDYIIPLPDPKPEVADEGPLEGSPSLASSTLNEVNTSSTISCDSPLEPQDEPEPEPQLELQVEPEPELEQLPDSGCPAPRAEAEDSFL
Chain of Proto-oncogene tyrosine-protein kinase Src (P12931 2-536 limits assumed): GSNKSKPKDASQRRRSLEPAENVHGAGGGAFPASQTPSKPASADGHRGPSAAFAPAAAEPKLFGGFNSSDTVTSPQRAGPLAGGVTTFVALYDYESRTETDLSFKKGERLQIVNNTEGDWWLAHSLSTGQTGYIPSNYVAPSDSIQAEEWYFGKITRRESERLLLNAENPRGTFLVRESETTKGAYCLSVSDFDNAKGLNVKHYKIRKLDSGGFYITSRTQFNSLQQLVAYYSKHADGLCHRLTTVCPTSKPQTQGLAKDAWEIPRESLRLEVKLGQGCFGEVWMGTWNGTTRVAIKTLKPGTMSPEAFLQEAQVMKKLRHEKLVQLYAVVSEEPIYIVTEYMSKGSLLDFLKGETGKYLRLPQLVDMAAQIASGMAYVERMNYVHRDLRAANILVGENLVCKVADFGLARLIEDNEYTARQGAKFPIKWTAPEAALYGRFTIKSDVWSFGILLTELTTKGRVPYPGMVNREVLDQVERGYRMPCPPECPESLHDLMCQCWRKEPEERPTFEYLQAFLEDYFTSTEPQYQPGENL
Chain of Tyrosine-protein kinase Lck (P06239 whole entry): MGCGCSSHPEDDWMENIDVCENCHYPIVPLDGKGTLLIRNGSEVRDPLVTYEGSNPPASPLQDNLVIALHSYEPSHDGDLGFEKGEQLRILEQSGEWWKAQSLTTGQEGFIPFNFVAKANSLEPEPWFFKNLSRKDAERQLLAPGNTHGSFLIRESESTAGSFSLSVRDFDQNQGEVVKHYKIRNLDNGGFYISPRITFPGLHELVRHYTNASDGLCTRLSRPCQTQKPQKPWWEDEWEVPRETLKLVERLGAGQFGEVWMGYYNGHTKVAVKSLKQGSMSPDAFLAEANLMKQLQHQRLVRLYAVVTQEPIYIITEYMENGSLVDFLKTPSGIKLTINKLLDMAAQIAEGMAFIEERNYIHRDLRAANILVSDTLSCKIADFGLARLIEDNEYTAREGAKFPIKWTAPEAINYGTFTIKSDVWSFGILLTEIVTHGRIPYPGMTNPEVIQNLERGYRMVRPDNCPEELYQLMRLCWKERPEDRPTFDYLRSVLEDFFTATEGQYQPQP

SMILES: Nc1ncnc2c1c(C(=O)c1cccc(NC(=O)Nc3ccc(Cl)cc3)c1)cn2C1CCCC1
IC50 [1]: 4.6 nM
IC50 (Angiopoietin-1 receptor [2]): 45 nM
hepatic extraction ratio [3]: 0.7
efflux ratio [4]: 17

SMILES: Nc1ncnc2c1c(C(=O)c1ccc(NS(=O)(=O)c3c(F)cccc3F)cc1)cn2C1CCCC1
IC50 [1]: 769 nM
IC50 (Angiopoietin-1 receptor [2]): 745 nM

SMILES: Nc1ncnc2c1c(C(=O)c1ccc(NC(=O)Nc3c(F)cccc3F)cc1)cn2C1CCCC1
IC50 [1]: 254 nM
IC50 (Angiopoietin-1 receptor [2]): 345 nM

SMILES: Nc1ncnc2c1c(C(=O)c1cccc(NC(=O)Nc3ccc(Cl)cc3Cl)c1)cn2C1CCCC1
IC50 [1]: 1.2 nM
efflux ratio [4]: 1.9

SMILES: Nc1ncnc2c1c(-c1nc3ccc(NS(=O)(=O)c4c(F)cccc4F)cc3[nH]1)cn2C1CCCC1
IC50 [1]: 518 nM
IC50 (Angiopoietin-1 receptor [2]): 568 nM
hepatic extraction ratio [3]: 0.69

SMILES: Nc1ncnc2c1c(C(=O)c1cccc(NC(=O)Nc3c(F)cccc3F)c1)cn2C1CCCC1
IC50 [1]: 67 nM
IC50 (Angiopoietin-1 receptor [2]): 361 nM
Papp A→B [27]: 7.7 ×10⁻⁶ cm/s
hepatic extraction ratio [3]: 0.83
IC50 [24]: 3100 nM
IC50 [25]: > 5000 nM
efflux ratio [4]: 3.5

SMILES: Nc1ncnc2c1c(-c1nc3ccc(NC(=O)Nc4c(F)cccc4F)cc3[nH]1)cn2C1CCCC1
IC50 [1]: 112 nM
IC50 (Angiopoietin-1 receptor [2]): 241 nM
hepatic extraction ratio [3]: 0.9
efflux ratio [4]: 3.2

Further lines, with some results ahead:

IC50 [1]: 0.89 nM
IC50 (Angiopoietin-1 receptor [2]): 12 nM
hepatic extraction ratio [3]: 0.8
efflux ratio [4]: 9.2
SMILES: Cc1ccc(F)c(NC(=O)Nc2cccc(C(=O)c3cn(C4CCCC4)c4ncnc(N)c34)c2)c1

IC50 [1]: 0.69 nM
IC50 (Angiopoietin-1 receptor [2]): 8.8 nM
hepatic extraction ratio [3]: 0.69
efflux ratio [4]: 9.4
SMILES: COc1ccc(C)cc1NC(=O)Nc1cccc(C(=O)c2cn(C3CCCC3)c3ncnc(N)c23)c1

Stability (Rattus norvegicus): 27 mL/min/kg
bioavailability [9]: 100%
Tmax [11]: 45 min
Cmax [12]: 1720 ng/mL
Vd [13]: 0.9 L/kg
half-life [14]: 24 min
clearance [15]: 38 mL/min/kg
hepatic extraction ratio [17]: 0.46
hepatic extraction ratio [3]: 0.52
IC50 [18]: > 3000 nM
IC50 [21]: > 10000 nM
IC50 [22]: > 10000 nM
solubility [23]: 35 µg/mL (≈ 78 µM)
IC50 [24]: > 10000 nM
IC50 [25]: 1400 nM
Papp B→A [26]: 9.5 ×10⁻⁶ cm/s
efflux ratio [4]: 1.5
SMILES: CC(C)n1cc(C(=O)c2cccc(NC(=O)Nc3ccc(Cl)cc3)c2)c2c(N)ncnc21
Activity (Mus musculus [5]): Non-toxic
TGI (C6 [6]): Active
inhibition in vivo at 10 mg/kg (C6 [7]): 70%
inhibition in vivo at 33 mg/kg (C6 [8]): 60%
inhibition in vivo at 10 mg/kg (C6 [10]): 40%
inhibition (Mus musculus [16]): Active
inhibition (INH) [19]: Active
IC20 (Homo sapiens): 1000 nM
Activity [20]: Toxic
Activity (Salmonella typhimurium): Non-toxic

IC50 [1]: 253 nM
IC50 (Angiopoietin-1 receptor [2]): 423 nM
efflux ratio [4]: 4.7
SMILES: Nc1ncnc2c1c(C(=O)c1cccc(NS(=O)(=O)c3c(F)cccc3F)c1)cn2C1CCCC1

IC50 [28]: > 3000 nM
IC50 [29]: > 3000 nM
IC50 (Angiopoietin-1 receptor [30]): 137 nM
IC50 [24]: > 3000 nM
SMILES: COc1cc(-c2cn([C@H]3CC[C@H](N4CCN(C)CC4)CC3)c3ncnc(N)c23)ccc1NS(=O)(=O)c1ccccc1

IC50 (Angiopoietin-1 receptor [2]): > 10000 nM
SMILES: Nc1ncnc2c1c(Cc1cccc(NS(=O)(=O)c3c(F)cccc3F)c1)cn2C1CCCC1
